In test [1] the target is Beta-2 adrenergic receptor (Homo sapiens, UniProt P07550). As to the kind of experiment: Binding affinity to human adrenergic beta2 receptor.
The target of test [2] is 5-hydroxytryptamine receptor 1B (Homo sapiens, UniProt P28222). Description: Displacement of [3H]5-hydroxytryptamine from human cloned 5HT1B receptor expressed in CHOK1 cells by liquid scintillation counting. It counts as cell-based, CHO-K1. (In a radioligand displacement assay an active substance lowers the binding of a labelled ligand.)
Test [3] in a line: Displacement of [3H]5-hydroxytryptamine from rhesus monkey cloned 5HT1F receptor expressed in African green monkey COS7 cells by liquid scintillation counting. Format: cell-based, Macaca mulatta. The note with it: cos-7. In short, it runs like this:
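Rhesus monkey 5-HT1F cloned by PCR into pcDNA3.1 and transiently transfected into COS-7 cells. Membranes prepared by homogenization in 50 mM Tris-HCl, 5 mM EDTA, pH 7.4. Filtered over GF/B and counted by liquid scintillation. Ki calculated via Cheng-Prusoff. Mean of more than two runs in duplicate or triplicate.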

Test [4] addresses 5-hydroxytryptamine receptor 1D (Homo sapiens, UniProt P28221). Description: Displacement of [3H]5-hydroxytryptamine from human cloned 5HT1D receptor expressed in CHOK1 cells by liquid scintillation counting. Format: cell-based, CHO-K1. In a few lines:
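Membranes from CHO-K1 cells expressing cloned human 5-HT1D were purchased. Stopped by filtration over GF/B filters and counted by liquid scintillation. Ki derived from IC50 by Cheng-Prusoff. Each value is the mean of more than two runs done in duplicate or triplicate.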

Test [5] addresses T1, Muscarinic acetylcholine receptor M2 (Homo sapiens, UniProt P08172).
T1 sequence (P08172 whole entry): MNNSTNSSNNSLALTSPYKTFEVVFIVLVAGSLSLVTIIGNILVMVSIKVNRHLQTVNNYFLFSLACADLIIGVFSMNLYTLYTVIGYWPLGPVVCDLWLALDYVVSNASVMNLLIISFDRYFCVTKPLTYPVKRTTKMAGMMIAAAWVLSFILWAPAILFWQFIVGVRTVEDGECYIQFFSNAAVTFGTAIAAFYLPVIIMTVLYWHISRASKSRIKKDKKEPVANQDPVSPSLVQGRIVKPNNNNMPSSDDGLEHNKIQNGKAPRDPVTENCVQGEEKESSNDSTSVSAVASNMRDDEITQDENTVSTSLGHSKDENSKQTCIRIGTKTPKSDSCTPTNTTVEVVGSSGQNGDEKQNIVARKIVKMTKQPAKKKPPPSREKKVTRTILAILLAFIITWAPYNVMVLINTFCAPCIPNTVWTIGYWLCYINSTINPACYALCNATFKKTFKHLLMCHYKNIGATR
Description: Binding affinity to human muscarinic M2 receptor.

The target in test [6] is 5-hydroxytryptamine receptor 1B (Oryctolagus cuniculus) (UniProt P49144). As to the kind of experiment: Agonist activity at rabbit 5HT1B receptor assessed as induction of saphenous vein contraction at 30 uM after 5 mins. Format: functional, tissue-based.
Test [7] concerns the target D(2) dopamine receptor (Homo sapiens, UniProt P14416). As to the kind of experiment: Binding affinity to human dopamine D2 receptor.
The target in test [8] is Muscarinic acetylcholine receptor M3 (Homo sapiens, UniProt P20309). Description: Binding affinity to human muscarinic M3 receptor.

1 compound from ChEMBL document CHEMBL1150432 (J Med Chem, 2008) can be followed below.

Molecules are shown by their SMILES. Calls of active or inactive are those of the source. The calls are words filed in the database; no cut-off is given here. A value given as a limit tells only on which side of the number the result lay.

Sequence of 5-hydroxytryptamine receptor 1D (P28221 whole entry): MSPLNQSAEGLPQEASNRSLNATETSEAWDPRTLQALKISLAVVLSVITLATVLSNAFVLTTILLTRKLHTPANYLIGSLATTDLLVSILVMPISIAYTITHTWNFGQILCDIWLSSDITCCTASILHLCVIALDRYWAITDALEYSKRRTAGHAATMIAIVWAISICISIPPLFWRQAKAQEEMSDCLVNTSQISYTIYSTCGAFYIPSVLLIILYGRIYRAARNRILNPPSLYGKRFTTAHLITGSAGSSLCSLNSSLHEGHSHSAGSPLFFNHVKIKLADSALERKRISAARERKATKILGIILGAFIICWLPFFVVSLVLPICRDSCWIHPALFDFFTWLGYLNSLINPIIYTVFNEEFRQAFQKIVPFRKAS
Sequence of Muscarinic acetylcholine receptor M3 (P20309 whole entry): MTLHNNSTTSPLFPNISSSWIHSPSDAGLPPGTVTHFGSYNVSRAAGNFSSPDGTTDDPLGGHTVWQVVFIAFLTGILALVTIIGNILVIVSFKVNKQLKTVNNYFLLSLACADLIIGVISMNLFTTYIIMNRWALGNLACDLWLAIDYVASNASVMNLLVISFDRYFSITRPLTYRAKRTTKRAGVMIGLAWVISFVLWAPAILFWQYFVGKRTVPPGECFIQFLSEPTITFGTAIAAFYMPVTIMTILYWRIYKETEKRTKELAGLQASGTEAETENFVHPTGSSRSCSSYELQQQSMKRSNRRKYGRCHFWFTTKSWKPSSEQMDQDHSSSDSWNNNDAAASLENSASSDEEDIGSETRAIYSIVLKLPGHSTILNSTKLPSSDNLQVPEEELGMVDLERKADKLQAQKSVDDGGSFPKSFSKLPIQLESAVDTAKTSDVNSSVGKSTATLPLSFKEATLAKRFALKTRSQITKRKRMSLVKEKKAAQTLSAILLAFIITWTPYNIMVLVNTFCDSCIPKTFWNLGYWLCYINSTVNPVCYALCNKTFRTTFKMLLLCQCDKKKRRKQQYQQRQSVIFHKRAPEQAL
Sequence of Beta-2 adrenergic receptor (P07550 whole entry): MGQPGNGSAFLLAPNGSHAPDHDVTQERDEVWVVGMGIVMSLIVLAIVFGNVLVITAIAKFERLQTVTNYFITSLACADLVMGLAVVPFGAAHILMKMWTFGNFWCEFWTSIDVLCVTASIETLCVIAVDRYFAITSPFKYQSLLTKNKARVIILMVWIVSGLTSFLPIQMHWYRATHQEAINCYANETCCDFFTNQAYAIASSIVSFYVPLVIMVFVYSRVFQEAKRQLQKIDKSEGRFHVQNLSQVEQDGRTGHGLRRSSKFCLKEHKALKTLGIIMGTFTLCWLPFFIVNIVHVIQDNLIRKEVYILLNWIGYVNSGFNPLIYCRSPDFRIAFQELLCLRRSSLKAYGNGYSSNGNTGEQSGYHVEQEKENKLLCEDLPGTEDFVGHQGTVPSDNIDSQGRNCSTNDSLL
Sequence of D(2) dopamine receptor (P14416 whole entry): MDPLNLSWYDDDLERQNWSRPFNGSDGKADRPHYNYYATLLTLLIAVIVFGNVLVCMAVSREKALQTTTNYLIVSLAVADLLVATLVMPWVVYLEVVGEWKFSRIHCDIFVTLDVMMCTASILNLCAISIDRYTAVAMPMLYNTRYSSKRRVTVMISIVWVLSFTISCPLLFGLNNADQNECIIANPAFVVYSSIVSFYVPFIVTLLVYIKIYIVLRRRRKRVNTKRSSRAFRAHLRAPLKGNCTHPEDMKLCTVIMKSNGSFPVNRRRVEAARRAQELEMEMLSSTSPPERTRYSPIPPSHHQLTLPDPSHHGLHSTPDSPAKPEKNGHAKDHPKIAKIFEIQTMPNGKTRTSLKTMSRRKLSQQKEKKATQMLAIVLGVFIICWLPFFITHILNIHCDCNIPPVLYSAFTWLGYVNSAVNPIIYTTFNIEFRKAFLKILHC
Sequence of 5-hydroxytryptamine receptor 1B (P28222 whole entry): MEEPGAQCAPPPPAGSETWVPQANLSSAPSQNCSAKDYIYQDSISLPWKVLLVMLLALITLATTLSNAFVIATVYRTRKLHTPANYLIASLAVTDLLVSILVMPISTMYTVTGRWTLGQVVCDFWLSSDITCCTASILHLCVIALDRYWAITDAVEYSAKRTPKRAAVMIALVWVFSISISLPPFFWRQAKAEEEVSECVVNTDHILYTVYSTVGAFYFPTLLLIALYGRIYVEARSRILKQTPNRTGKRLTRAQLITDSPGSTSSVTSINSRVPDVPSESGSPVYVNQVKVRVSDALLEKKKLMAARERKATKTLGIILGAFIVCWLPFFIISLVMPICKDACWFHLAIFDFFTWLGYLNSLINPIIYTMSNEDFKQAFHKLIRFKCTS
Sequence of 5-hydroxytryptamine receptor 1B (Oryctolagus cuniculus) (P49144 whole entry): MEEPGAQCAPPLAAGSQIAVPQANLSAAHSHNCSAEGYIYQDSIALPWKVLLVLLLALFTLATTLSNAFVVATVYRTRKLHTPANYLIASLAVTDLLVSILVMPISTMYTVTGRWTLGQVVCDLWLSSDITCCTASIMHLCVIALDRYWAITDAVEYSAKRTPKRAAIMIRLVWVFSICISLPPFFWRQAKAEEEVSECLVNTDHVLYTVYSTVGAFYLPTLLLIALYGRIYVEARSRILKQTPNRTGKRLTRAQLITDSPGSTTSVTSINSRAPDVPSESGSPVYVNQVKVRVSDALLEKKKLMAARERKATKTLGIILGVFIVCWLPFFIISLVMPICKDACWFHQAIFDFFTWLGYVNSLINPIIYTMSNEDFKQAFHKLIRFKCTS

With `O=C(Nc1ccc2[nH]cc(C3CCN(CCCCCCCN4CCC(c5c[nH]c6ccc(NC(=O)c7ccc(F)cc7)cc56)CC4)CC3)c2c1)c1ccc(F)cc1`, the IC50 (usually the concentration that inhibits the measured activity by half) in test [1] is > 10000 nM; in test [5], 3200 nM; in test [7] it was 700 nM; in test [8], > 50000 nM. Moreover, the Ki – broadly, a measure of affinity in units of concentration, obtained from inhibition or displacement – in test [2] is 79 nM; in test [3], > 10000 nM; in test [4], 0.3 nM. Besides, the result in test [6] was inactive.
